TRPC4 act – activators of mouse TRPC4 channel, primary screen, Fluo4 calcium, HEK293 TRPC4beta/mu-opioid cells | 0.49% of 310,000 active | AID 2237, 2010 | Fluo4 calcium fluorescence; stronger effect = higher value | B-score at 10 µM | Short transient receptor potential channel 4 (Mus musculus), Q9QUQ5;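 active means B-score above 5 SD of library B-scores, and initial fluorescence ratio not above library mean plus 5 SD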;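 further: positive B-score marks a calcium rise read as TRPC4 activation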
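Material: HEK293 stable line with TRPC4beta plus mu-opioid receptor; technique: Fluo4 calcium-sensitive dye fluorescence, kinetic, 1 Hz baseline; timing: Fluo4 dye loading 45 min at room temperature, 110 s recording; controls: assay buffer as low control, maximal DAMGO as high control; read-out: integrated baseline-normalised fluorescence ratio, converted to per-well B score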
TRPC4 potent – positive allosteric modulators of TRPC4, primary screen, cell-based, mouse TRPC4beta, HEK293 mu-opioid, Fluo-4 calcium. DAMGO EC20, Fluo-4 Ca2+ flux; stronger effect = higher value. B-score at 10 µM. 0.42% of 310,000 active;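 active means B-score of calcium response area above 5 SD of library B-scores, with initial fluorescence ratio within 5 SD of library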;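 further: B-score of integrated fluorescence ratio over time as area under calcium response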
TRPC4 block – inhibitors of mouse TRPC4 channel, primary screen, Fluo4 calcium, HEK293 TRPC4beta/mu-opioid cells | Short transient receptor potential channel 4 (Mus musculus), Q9QUQ5 | AID 2247, 2010 | B-score at 10 µM | DAMGO-evoked Fluo4 calcium flux; stronger effect = lower value | 0.39% of 300,000 active;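 active means B-score over 3 SD under the library average, no early fluorescence shift, positive overall ratio signal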
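Assay system: TRPC4beta/mu-opioid receptor HEK293 cell line; compound dosing: single concentration per test compound; detection: Fluo4 Ca2+ flux fluorescence; evaluation: per-well B score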
TRPC6 act – mouse TRPC6 channel activators, primary screen, cell-based, HEK293, membrane potential dye. Short transient receptor potential channel 6 (Mus musculus), Q61143. HEK293-TRPC6 membrane potential dye fluorescence; stronger effect = higher value. B-score at 10 µM. 0.13% of 310,000 active. AID 2550, 2010;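 active means B-score of the integrated fluorescence ratio above library mean plus 3 SD, and starting fluorescence ratio within library mean plus 5 SD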;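 further: higher score means more depolarization so channel activation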
Target sequence (Q61143 whole entry, looked up): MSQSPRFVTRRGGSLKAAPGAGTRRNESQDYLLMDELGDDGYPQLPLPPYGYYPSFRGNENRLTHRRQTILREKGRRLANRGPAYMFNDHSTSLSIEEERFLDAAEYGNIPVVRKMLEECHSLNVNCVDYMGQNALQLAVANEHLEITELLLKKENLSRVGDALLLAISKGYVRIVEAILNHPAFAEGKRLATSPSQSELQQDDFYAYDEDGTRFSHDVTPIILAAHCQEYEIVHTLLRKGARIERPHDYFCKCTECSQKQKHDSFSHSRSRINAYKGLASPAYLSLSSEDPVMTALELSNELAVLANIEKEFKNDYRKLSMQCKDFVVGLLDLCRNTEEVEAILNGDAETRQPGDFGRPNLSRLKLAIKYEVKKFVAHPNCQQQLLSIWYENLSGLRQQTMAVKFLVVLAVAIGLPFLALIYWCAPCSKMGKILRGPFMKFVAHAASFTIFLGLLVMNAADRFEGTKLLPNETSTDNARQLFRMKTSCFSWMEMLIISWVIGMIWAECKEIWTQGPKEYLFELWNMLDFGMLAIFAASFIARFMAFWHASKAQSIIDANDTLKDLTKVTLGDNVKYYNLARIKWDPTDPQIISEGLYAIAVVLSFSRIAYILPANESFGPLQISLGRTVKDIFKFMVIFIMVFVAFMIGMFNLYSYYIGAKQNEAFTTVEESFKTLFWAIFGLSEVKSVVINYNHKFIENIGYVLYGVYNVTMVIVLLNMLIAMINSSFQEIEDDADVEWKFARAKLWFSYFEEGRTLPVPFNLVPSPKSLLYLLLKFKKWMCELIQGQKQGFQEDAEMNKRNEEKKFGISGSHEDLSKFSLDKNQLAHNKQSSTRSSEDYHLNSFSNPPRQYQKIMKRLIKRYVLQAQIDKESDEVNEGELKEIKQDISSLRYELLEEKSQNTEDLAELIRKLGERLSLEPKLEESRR
TRPC6 inhibitor – mouse TRPC6 channel inhibitors, primary screen, cell-based, HEK293, membrane potential dye; Short transient receptor potential channel 6 (Mus musculus), Q61143; ACh-evoked depolarization; stronger effect = lower value; B-score at 10 µM; 1.1% of 310,000 active;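 active means B-score under library mean minus 3 SD, initial fluorescence not abnormally high, positive integrated signal ratio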;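 further: B-score derived from integrated fluorescence ratio over the kinetic read; more negative B-score means stronger inhibition of depolarization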
DNA FID counter – compounds displacing fluorescent DNA intercalator, primary screen, artefact control for HCV NS3 helicase inhibitor project, biochemical, FID fluorescence. inhibition, % at 7.9 µM. DNA fluorescent intercalator displacement. 0.17% of 290,000 active; in the data active means inhibition above about 37%;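 further: 0% = vehicle and 100% = reference compound; higher means more ethidium bromide displaced from hairpin DNA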
TRPC4 spec 2 – second check of whether TRPC6 inhibitors also affect mouse TRPC4; shares compounds with TRPC6 inhibitor; HEK293 TRPC4/MOR, membrane potential dye fluorescence; channel activated by saturating DAMGO dose; inhibition, % at 10 µM; 42% of 920 active;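 active means compounds whose fluorescence signal differed from control wells by over 3 SD, either direction, in both duplicate plates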
TRPC4 spec – mouse TRPC4 modulation by TRPC6 hits, confirmation, selectivity assay for TRPC6 inhibitor project, cell-based, HEK293 TRPC4/mu-opioid, membrane potential dye; 61% of 920 active; activity change, negative = inhibition, % at 10 µM; AID 2777, 2010; membrane potential fluorescence; shares compounds with TRPC6 inhibitor;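 active means rise or fall in signal beyond 3 SD of buffer-only wells in both replicate plates, either sign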;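 further: integrated kinetic ratio of fluorescence range over baseline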
HEK293 MPD ctr 2-1 – nonspecific membrane potential effects, parental HEK293, confirmation, counter-screen for TRPC6 inhibitor project, cell-based, second counter screen. parental HEK293 membrane potential dye fluorescence; maximal acetylcholine challenge after compound addition. shares compounds with TRPC6 inhibitor. signal change vs control, % at 10 µM. 31% of 920 active. AID 2779, 2010;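 active means membrane potential signal moving either way by over 3 SD of the maximum-effect control, in both duplicate plates, meaning non-specific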
HEK293 MPD ctr-1 – membrane potential modulation in parental HEK293, confirmation, counter-screen for TRPC6 inhibitor project, cell-based; shares compounds with TRPC6 inhibitor; parental HEK293 membrane potential dye fluorescence; membrane potential signal change, % at 10 µM; 60% of 920 active; AID 2780, 2010;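 active means membrane potential signal shifting up or down by more than 3 SD of buffer-only wells, on both duplicate plates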
HEK293 MPD ctr-2 – parental HEK293 membrane potential modulation, confirmation, counter-screen for TRPC6 modulator project, cell-based; shares compounds with TRPC6 inhibitor; membrane potential dye fluorescence; membrane potential signal change, % at 10 µM; 51% of 2,400 active;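 active means membrane potential signal moves up or down beyond 5 SD from buffer-only wells, on both duplicate plates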
HEK293 MPD ctr 2-2 – second counter-screen for TRPC6 modulators: effect in parental HEK293 cells. 14% of 2,400 active. shares compounds with TRPC6 inhibitor. membrane potential dye fluorescence; after compound, maximal acetylcholine stimulation. inhibition, % at 10 µM;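 active means membrane potential signal drops by more than 5 SD from the mean control signal, in both duplicate plates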;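 further: plate controls were acetylcholine ECmax control wells for no effect and buffer only wells for full effect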
TRPC4 ctr mod – TRPC4 modulation by TRPC6 hit compounds, confirmation, selectivity assay for TRPC6 modulator project, cell-based, HEK293 TRPC4/mu-opioid, membrane potential dye, mouse; shares compounds with TRPC6 inhibitor; membrane potential fluorescence; percent change from control (negative = decrease, positive = increase), % at 10 µM; 69% of 2,400 active; AID 488927, 2010;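 active means membrane potential signal moved up or down beyond 5 SD of buffer control wells, in both duplicate plates, actives on both sides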;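 further: plate controls were assay buffer wells for no effect and DAMGO maximal-effect wells for full effect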
TRPC4 ctr inh 2 – second check of whether TRPC6 modulators also affect mouse TRPC4; shares compounds with TRPC6 inhibitor; HEK293 TRPC4/mu-opioid, membrane potential dye fluorescence; stimulated with maximal-effect DAMGO; inhibition, % at 10 µM; 55% of 2,400 active; AID 488928;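 active means drop in membrane potential signal beyond 5 SD of the control wells in both duplicate plates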;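 further: TRPC4 counter screen for TRPC6 hits run under conditions tuned for TRPC6 not TRPC4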
TRPC6 inh conf – mouse TRPC6 channel inhibitors, confirmation, HEK293 cells, membrane potential dye, duplicate; ACh-evoked depolarization; AID 488960, 2010; shares compounds with TRPC6 inhibitor; inhibition, % at 10 µM; 43% of 3,300 active;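 active means fluorescence ratio falls more than 5 SD below the full-stimulation control mean, in both duplicate runs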;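 further: integrated fluorescence ratio of peak minus minimum over baseline after agonist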
TRPC6 act confirm – mouse TRPC6 channel activators, confirmation, HEK293 cells, membrane potential dye, duplicate | 11% of 2,800 active | HEK293-TRPC6 membrane potential dye fluorescence, FDSS | activation, % at 10 µM | AID 488961, 2010 | shares compounds with TRPC6 inhibitor;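 active means ratio signal rise beyond 5 SD above unstimulated control wells' mean, seen in both duplicate runs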;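 further: plate controls were buffer EC0 wells for no effect and acetylcholine ECmax response for full effect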
Starred values were filed as active, the others as inactive; i = inactive; . = no result shown. Only some compounds are listed: those with a hit (about 2.3% of all), similar ones and a draw of the others.

SMILES	TRPC4 act	TRPC4 potent	TRPC4 block	TRPC6 act	TRPC6 inhibitor	DNA FID counter	HEK293 MPD ctr-2	HEK293 MPD ctr 2-2	TRPC4 ctr mod	TRPC4 ctr inh 2	TRPC6 inh conf	TRPC6 act confirm	others
CCCCCCCSc1cc(OC)c(CCNC)cc1OC	i	i	i	i	-5.1*	21	i	i	i	50%*	43%*	i
C#C[C@@]1(O)CCC2C3CCC4=C/C(=N/OCC(=O)NC(CCC(N)=O)C(=O)O)CC[C@]4(C)C3CC[C@@]21C (stereo partly drawn)	i	i	i	i	i	-28	.	.	.	.	.	.
CC1(C(O)(C#CCN2CCCCC2)c2ccccc2)CCCC1 (stereo not drawn)	i	i	i	i	-7.1*	26	142%*	106%*	26%*	44%*	91%*	.
Fc1ccccc1CN1CCN(c2ccc(Cl)cc2)CC1	i	i	i	i	i	-6	.	.	.	.	.	.
Clc1ccc2sc(C3CCNCC3)nc2c1	187*	i	i	i	-6*	-1	i	i	47%*	52%*	i	i
CCCC[N+]12CCC(CC1)C(=C(c1ccccc1)c1ccccc1)C2	i	i	i	i	i	2	.	.	.	.	.	.
c1ccc(C2NCCc3[nH]cnc32)cc1 (stereo not drawn)	i	i	i	i	i	-4	.	.	.	.	.	.
CC(C)n1c(O)c(C2c3cc(Cl)ccc3Oc3[nH]c(=O)n(C(C)C)c(=O)c32)c(=O)[nH]c1=O (stereo not drawn)	i	i	i	i	i	-9	.	.	.	.	.	.
N#CC(C#N)=NNc1ccc(-n2ccc(C(F)(F)F)n2)cc1	i	i	i	i	-9.2*	-15	170%*	i	27%*	71%*	62%*	i
Cc1ccc(CC(=O)N2CCN(C)CC2)cc1	i	i	i	i	i	-3	.	.	.	.	.	.
CC(Cc1ccccc1)NC(=O)Cc1ccc(N(C)C)cc1 (stereo not drawn)	i	i	i	i	i	-5	.	.	.	.	.	.
Cn1c(O)c(C=NCCCCCCCCCCC(=O)O)c(=O)n(C)c1=O	i	i	i	i	i	-6	.	.	.	.	.	.
COc1cc(CN=C(C)c2c(O)n(C3CCCCC3)c(=O)[nH]c2=O)cc(OC)c1	i	i	i	i	i	-10	.	.	.	.	.	.
N#CC(CCN1CCOCC1)(c1ccccc1)c1ccccc1	i	i	i	i	i	-13	.	.	.	.	.	.
COc1ccc(-n2nc(C(=O)NCC(=O)N3CCC4(CC3)OCCO4)c3ccccc3c2=O)cc1Cl	i	i	i	i	i	-39	.	.	.	.	.	.
Fc1ccc(C[n+]2c(-c3ccccc3)cc(-c3ccccc3)cc2-c2ccccc2)cc1	i	i	i	i	-6.9*	.	.	.	.	.	56%*	i	TRPC4 spec 2=75%*;TRPC4 spec=4.2%*;HEK293 MPD ctr 2-1=232%*;HEK293 MPD ctr-1=3.5%*
COc1ccccc1N1CCN(C2CCCN(C(=O)COc3ccccc3Cl)C2)CC1 (stereo not drawn)	i	i	i	i	i	-4	.	.	.	.	.	.
CC(C)OCCCNC(=O)c1c(N)n(CC2CCCO2)c2nc3ccccc3nc12 (stereo not drawn)	i	i	i	i	-5*	-16	124%*	i	23%*	i	i	.
Cc1ccc(CN2CCCC(C(=O)c3cccc(C(F)(F)F)c3)C2)o1 (stereo not drawn)	i	i	i	i	i	2	.	.	.	.	.	.
CCCCc1nc(N2CCNCC2)c(C#N)c2c1CSC(C)(C)C2	i	i	i	i	-7.8*	-1	.	.	.	.	i	i	TRPC4 spec 2=44%*;TRPC4 spec=i;HEK293 MPD ctr 2-1=i;HEK293 MPD ctr-1=0.9%*
C[N+](C)(N)CCOC(=O)C(O)(c1ccccc1)C1CCCCC1 (stereo not drawn)	i	i	i	i	-9.6*	.	.	.	.	.	89%*	i	TRPC4 spec 2=i;TRPC4 spec=i;HEK293 MPD ctr 2-1=-39%*;HEK293 MPD ctr-1=i
CCCCc1ccc2[nH]cc(CCN)c2c1	i	i	i	i	-5.2*	14	i	i	i	47%*	50%*	i

High-throughput results: PubChem BioAssay, several laboratories
